Assays:
Adenosine deaminase = molecular target: T1, Adenosine deaminase (Bos taurus, UniProt P56658); assay: inhibitory activity against Adenosine deaminase
T1 sequence (P56658 whole entry): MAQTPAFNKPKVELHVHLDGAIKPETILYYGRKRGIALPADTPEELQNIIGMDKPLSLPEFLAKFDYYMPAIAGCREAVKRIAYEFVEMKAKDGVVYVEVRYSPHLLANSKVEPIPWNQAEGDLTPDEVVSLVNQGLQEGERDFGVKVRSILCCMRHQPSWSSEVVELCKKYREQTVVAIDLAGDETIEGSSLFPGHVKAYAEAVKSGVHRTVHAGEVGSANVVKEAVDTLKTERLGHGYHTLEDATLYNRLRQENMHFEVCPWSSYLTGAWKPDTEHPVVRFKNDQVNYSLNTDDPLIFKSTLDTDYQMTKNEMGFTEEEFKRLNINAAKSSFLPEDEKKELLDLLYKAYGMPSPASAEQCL
Procedure, shortened: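 Adenosine deaminase (calf intestinal mucosa, type VIII) at 37 °C in 50 mM phosphate pH 7.5. Substrate tests used 20–80 μM nucleoside and 0.01–1 unit enzyme, with HPLC product analysis. Inhibition was read by UV spectrometry with adenosine 20–100 μM. Ki was taken from Lineweaver–Burk plots assuming competitive inhibition.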

[1] = Half life of the compound; assay type: ADME
Procedure, shortened: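 Deamination by calf intestinal mucosa adenosine deaminase (type VIII) at 37 °C in 50 mM phosphate buffer pH 7.5. Substrate 20–80 μM with 0.01–1 unit of enzyme depending on substrate. Conversion followed over time by HPLC on C-18 with a phosphate pH 6 / acetonitrile gradient, which also confirmed the deaminated nucleoside as sole product.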

Ki (Adenosine deaminase) [µM]	half-life [1] [h]	Compound
120	–	Nc1ncnc2c1ncn2[C@H]1CC[C@@H](CO)O1
–	74.4	Nc1ncnc2c1ncn2[C@H]1C=C[C@@H](CO)O1

Reference: ChEMBL document CHEMBL1130251, “Enzymatic properties of the unnatural beta-L-enantiomers of 2',3'-dideoxyadenosine and 2',3'-didehydro-2',3'-dideoxyadenosine” (J Med Chem, 1997)
